Laboratory results as given in PubChem BioAssay.
Values joined by “and” are separate entries in the source; they are usually repeats but may differ in a detail not shown here. Identical values can stand only once. Active and inactive are the calls of the source. Cut-off read from the data, not from the text of the source, unless noted: active = inhibition above about 30%; inactive = the rest.

Legend:
[1] = Her2 expression decrease, cell viability multiplex – SKBR3 breast tumor cells, AlphaScreen, ATP viability, primary screen (AID 461;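 active = Her2 level under about 52% in both replicate screens, with viability over 70% of control, limit read from the data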;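 for Her2 level: lower value means less Her2 protein in the cells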;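 for viability: percent of carrier control wells set as 100% viability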); settings: SKBR3 Her2 protein level, 18-24 h, measured here: SKBR3 viability, ATP luminescence, at 10 µM
[2] = target: Receptor tyrosine-protein kinase erbB-2 (Homo sapiens) (UniProt P04626); test: as above; settings: 18-24 h, at 10 µM, stronger effect = lower value
[3] = reduced viability of SK-BR-3 breast cancer cells – cell-based, 24 h, human, pilot screen (AID 572;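 active = viability at or below 10% of carrier control in both of two separate runs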;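 note: compound exposure lasted between 18 and 24 h rather than exactly 24 h; 100% = carrier-treated control wells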); settings: SK-BR-3 viability, CellTiter-Glo luminescence, at 10 µM, stronger effect = lower value
[4] = HUVEC growth inhibition – cell-based, human, primary screen (AID 575;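 active = viability at or below 30% in both replicate assays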;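 note: 100% = median of untreated cell wells with 0.1% DMSO on each plate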); settings: HUVEC proliferation, CellTiter-Glo luminescence, 72 h; at 10 µM; stronger effect = lower value
Outline: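 Timing: 72 h treatment at 37 °C; material: HUVEC primary cells; technique: CellTiter-Glo luminescence measuring cellular ATP; controls: vehicle and MePR control wells; measure: percent of median DMSO-control luminescence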

[5] = H69AR cell proliferation blockers – human, duplicate replicates, primary screen (AID 580;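 active = viability at or under a set limit in both replicates, limit being median viability minus 3 SD, cut at about 48% in these data, passing the limit was not always enough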;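 note: 100% = mean luminescence of untreated wells and 0% = no signal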); settings: H69AR lung tumor cells viability, ATP luminescence, 72 h; at 10 µM; stronger effect = lower value
[6] = MRP1 drug-resistance reversers in H69AR cells – cell-based, doxorubicin co-treatment, pilot screen (AID 601;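 active = viability loss from added drug above about 55%, and viability with drug at most 40%, in both replicates, limit read from the data, passing the limit was not always enough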); settings: CellTiter-Glo, 72 h, at 10 µM; for differential viability (reversal): stronger effect = higher value
[7] = yeast transport mutant growth inhibition pilot in 384-well plates, post-Golgi transport modulator project (AID 636; in the data active = inhibition above about 31%); settings: absorbance 615 nm, about 18 h, stronger effect = higher value
[8] = growth suppression of yeast trafficking mutant, preliminary HTS, modulators of trafficking downstream of Golgi apparatus project, 1536-format plate, OD 615 nm (AID 637); settings: yeast transport mutant growth, absorbance 615 nm, 18 h; stronger effect = higher value
[9] = H69AR cells + 2 uM doxorubicin, measured here: viability with 2 uM doxorubicin, stronger effect = lower value
[10] = H69AR cells, compound alone cytotoxicity

Chain of Receptor tyrosine-protein kinase erbB-2 (Homo sapiens) (P04626 whole entry, looked up): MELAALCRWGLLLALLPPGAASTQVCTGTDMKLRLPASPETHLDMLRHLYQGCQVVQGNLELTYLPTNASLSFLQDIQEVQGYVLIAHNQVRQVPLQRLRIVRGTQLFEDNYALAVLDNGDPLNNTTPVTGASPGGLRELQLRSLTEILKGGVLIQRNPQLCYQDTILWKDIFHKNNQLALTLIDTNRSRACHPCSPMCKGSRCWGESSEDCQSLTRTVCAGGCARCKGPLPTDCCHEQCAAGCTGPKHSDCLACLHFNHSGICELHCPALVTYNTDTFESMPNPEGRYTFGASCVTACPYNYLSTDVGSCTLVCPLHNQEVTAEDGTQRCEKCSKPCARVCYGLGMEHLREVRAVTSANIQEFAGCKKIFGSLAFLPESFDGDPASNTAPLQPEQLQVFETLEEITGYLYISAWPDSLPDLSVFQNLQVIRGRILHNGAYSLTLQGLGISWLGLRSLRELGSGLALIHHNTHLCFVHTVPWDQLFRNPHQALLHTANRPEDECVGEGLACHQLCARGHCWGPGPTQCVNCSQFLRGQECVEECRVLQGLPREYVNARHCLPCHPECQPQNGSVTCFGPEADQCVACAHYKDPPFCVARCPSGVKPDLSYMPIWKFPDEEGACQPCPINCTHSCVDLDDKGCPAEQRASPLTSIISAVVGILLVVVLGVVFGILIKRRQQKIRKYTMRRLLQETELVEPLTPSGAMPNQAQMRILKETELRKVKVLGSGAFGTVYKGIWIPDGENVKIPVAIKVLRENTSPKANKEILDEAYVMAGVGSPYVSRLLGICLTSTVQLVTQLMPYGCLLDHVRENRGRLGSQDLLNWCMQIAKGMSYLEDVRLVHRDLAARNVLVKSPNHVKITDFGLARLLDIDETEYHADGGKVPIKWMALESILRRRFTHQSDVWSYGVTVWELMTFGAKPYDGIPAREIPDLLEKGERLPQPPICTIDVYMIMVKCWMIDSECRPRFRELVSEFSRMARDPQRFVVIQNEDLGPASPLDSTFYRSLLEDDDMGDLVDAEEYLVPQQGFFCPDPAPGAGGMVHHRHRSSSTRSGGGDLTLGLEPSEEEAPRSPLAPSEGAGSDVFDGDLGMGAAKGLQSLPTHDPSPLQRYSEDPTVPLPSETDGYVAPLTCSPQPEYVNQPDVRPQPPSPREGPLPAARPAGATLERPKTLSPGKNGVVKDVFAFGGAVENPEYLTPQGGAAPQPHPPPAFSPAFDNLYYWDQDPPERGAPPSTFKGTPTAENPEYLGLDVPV

| SMILES | viability [1] [%] | Her2 level [2] | viability [3] | viability [4] | viability [5] | differential viability (reversal) ([6]; H69AR cells + 2 uM doxorubicin) | viability [6, 9] | viability [6, 10] | inhibition [7] | inhibition [8] |
| --- | --- | --- | --- | --- | --- | --- | --- | --- | --- | --- |
| c1ccc(-c2nnc(CN3CCC4(CC3)OCCO4)o2)cc1 | 110 | 91.5% (inactive) | 110% (inactive) | 96.9% (inactive) | 98.7% (inactive) | 8.52% (inactive) | 90.2% | 98.7% | -0.79% (inactive) | 14.5% (inactive) |
| COc1ccc(OC)c(NC(=O)CCN2CCN(c3ccccc3F)CC2)c1 | 94.5 | 106% (inactive) | 94.5% (inactive) | 90.8% (inactive) | 97.8% (inactive) | 13.1% (inactive) | 84.7% | 97.8% | -4.93% (inactive) | -8.39% (inactive) |
| O=C(COC(=O)C1CC1)c1c[nH]c2ccccc12 | 93.5 | 107% (inactive) | 93.5% (inactive) | 105% (inactive) | 115% (inactive) | 14.9% (inactive) | 100% | 115% | 3.24% (inactive) | -11.3% (inactive) |
| CCC1C(=O)N=C(SCC(=O)Nc2cccc3ccccc23)NC1=O (stereo not given) | 112 | 100% (inactive) | 112% (inactive) | 106% (inactive) | 82.3% (inactive) | -9.84% (inactive) | 92.1% | 82.3% | -3.24% (inactive) | 0.63% (inactive) |
| COc1ccc2c(c1OC)C(=O)OC2C1c2c(cc3c(c2OC)OCO3)CCN1C (stereo not given) | 89 | 90.5% (inactive) | 89% (inactive) and 83% (inactive) | 70.2% (inactive) and 90.3% (inactive) | 73.8% (inactive) | -40% (inactive) and -23.1% (inactive) | 91.6% and 97% | 51.7% and 73.8% | 1.95% (inactive) and -2.86% (inactive) | 4.92% (inactive) and 5.33% (inactive) |
| CCOC(=O)C1C2C=CC3(CN(c4cccc(Cl)c4)C(=O)C13)O2 (stereo not given) | 86 | 80% (inactive) | 86% (inactive) | 91.2% (inactive) | 97.5% (inactive) | 1.17% (inactive) | 96.3% | 97.5% | -4.4% (inactive) | 0.17% (inactive) |
| CS(=O)(=O)N1CCN(c2ccccc2NC(=O)c2ccc(-c3ccc(Cl)cc3Cl)o2)CC1 | 78.5 | 96.5% (inactive) | 78.5% (inactive) | 76.7% (inactive) | 86.4% (inactive) | 10.2% (inactive) | 76.2% | 86.4% | -2.93% (inactive) | -3.49% (inactive) |
| O=C(CCN1CCOCC1)Nc1cccc(Br)c1 | 100 | 86% (inactive) | 100% (inactive) | 78.9% (inactive) | 92.9% (inactive) | 7.72% (inactive) | 85.2% | 92.9% | -5.47% (inactive) | -6.56% (inactive) |
| O=C1CC(c2ccc(F)c(Br)c2)C2=C(CCCC2=O)N1 (stereo not given) | 102 | 85.5% (inactive) | 102% (inactive) | 84.6% (inactive) | 102% (inactive) | 5.7% (inactive) | 96.1% | 102% | -3.95% (inactive) | -4.67% (inactive) |
| CCCC1(C(=O)OCC)NC(c2ccc(N(C)C)cc2)C2C(=O)N(c3ccccc3)C(=O)C21 (stereo not given) | 109 | 99% (inactive) | 109% (inactive) | 99.2% (inactive) | 97.2% (inactive) | 3.73% (inactive) | 93.5% | 97.2% | -7.11% (inactive) | -6.03% (inactive) |
| CCn1nnnc1SCC(=O)Nc1nnc(C(C)C)s1 | 88.5 | 84.5% (inactive) | 88.5% (inactive) | 103% (inactive) | 92.2% (inactive) | 2.35% (inactive) | 89.8% | 92.2% | -4.4% (inactive) | 3.11% (inactive) |
| NC(=O)CSc1nnc(-c2ccc(O)cc2)n1Cc1ccco1 | 108 | 102% (inactive) | 108% (inactive) | 105% (inactive) | 98.6% (inactive) | 9.33% (inactive) | 89.3% | 98.6% | -6% (inactive) | 4.68% (inactive) |
| O=c1[nH]c(N2CCc3ccccc32)nc2c1CCCC2 | 125 | 104% (inactive) | 125% (inactive) | 101% (inactive) | 104% (inactive) | 21.9% (inactive) | 81.8% | 104% | -1.87% (inactive) | -1.45% (inactive) |
| CCOc1cc(C(=O)NCC2CCCO2)cc(OCC)c1OCC (stereo not given) | 100 | 110% (inactive) | 100% (inactive) | 119% (inactive) | 102% (inactive) | 10% (inactive) | 92.2% | 102% | -4.86% (inactive) | -5.33% (inactive) |
| CCOC(=O)c1[nH]c(C)c(C(=O)N2CCN(C(=O)c3ccco3)CC2)c1C | 88.5 | 95.5% (inactive) | 88.5% (inactive) | 98.4% (inactive) | 97.8% (inactive) | 2.2% (inactive) | 95.6% | 97.8% | -11.6% (inactive) | -0.48% (inactive) |
| Cc1cc(Br)ccc1NC(=O)CNC(=O)CSc1n[nH]c(N)n1 | 110 | 89.5% (inactive) | 110% (inactive) | 99.3% (inactive) | 104% (inactive) | 16.3% (inactive) | 87.3% | 104% | -6.22% (inactive) | 8.41% (inactive) |

| SMILES | viability [1] [%] | Her2 level [2] | viability [3] | viability [4] | viability [5] | differential viability (reversal) ([6]; H69AR cells + 2 uM doxorubicin) | viability [6, 9] | viability [6, 10] | inhibition [7] | inhibition [8] |
| --- | --- | --- | --- | --- | --- | --- | --- | --- | --- | --- |
| COC(=O)c1c(C)oc2ccc(NS(=O)(=O)c3cccs3)cc12 | 106 | 94.5% (inactive) | 106% (inactive) | 59% (inactive) | 78.9% (inactive) | -21.9% (inactive) | 101% | 78.9% | -1.32% (inactive) | 5.9% (inactive) |
| COC(=O)Nc1sc2c(c1C(=O)N1CCOCC1)CCC(C)C2 (stereo not given) | 89.5 | 88.5% (inactive) | 89.5% (inactive) | 79.7% (inactive) | 93.9% (inactive) | -1.66% (inactive) | 95.6% | 93.9% | -2.89% (inactive) | 26% (inactive) |
| O=C(NCCc1c[nH]c2ccccc12)c1ccc(S(=O)(=O)NCc2ccco2)cc1 | 93.5 | 83.5% (inactive) | 93.5% (inactive) | 60.2% (inactive) | 65.6% (inactive) | -11.9% (inactive) | 77.5% | 65.6% | -1.82% (inactive) | -5.4% (inactive) |
| O=C1N=C(N2CCOCC2)CS1 | 108 | 110% (inactive) | 108% (inactive) | 103% (inactive) | 104% (inactive) | 5.3% (inactive) | 98.3% | 104% | -4.27% (inactive) | -1.45% (inactive) |
| Cc1cc(NC(=O)COc2cccc3cccnc23)no1 | 93 | 75% (inactive) | 93% (inactive) | 102% (inactive) | 81% (inactive) | 1.54% (inactive) | 79.5% | 81% | -5.47% (inactive) | -2.79% (inactive) |
| Cc1nc2sc(C#N)c(N)c2c2c1CCCC2 | 95.5 | 78.5% (inactive) | 95.5% (inactive) | 85.7% (inactive) | 102% (inactive) | -6% (inactive) | 108% | 102% | -1.97% (inactive) | 4.36% (inactive) |
| c1cncc(-c2nnc(SCCSc3nnc(-c4cccnc4)o3)o2)c1 | 99.5 | 93% (inactive) | 99.5% (inactive) | 98.7% (inactive) | 91.9% (inactive) | 0.085% (inactive) | 91.8% | 91.9% | -5.68% (inactive) | -2.17% (inactive) |
| Cc1nnc(SCC(=O)Nc2cc(C(F)(F)F)ccc2N2CCOCC2)o1 | 93 | 99% (inactive) | 93% (inactive) | 93.8% (inactive) | 86.8% (inactive) | -2.25% (inactive) | 89% | 86.8% | -0.13% (inactive) | -1.83% (inactive) |
| O=C(NCc1ccc2c(c1)OCO2)c1ccccn1 | 98.5 | 107% (inactive) | 98.5% (inactive) | 92.8% (inactive) | 88.5% (inactive) | 3.29% (inactive) | 85.2% | 88.5% | -6.27% (inactive) | -12.1% (inactive) |
| CCOC(=O)N1CCC(N2C(=O)c3ccc(C(=O)NCc4ccco4)cc3C2=O)CC1 | 95.5 | 94% (inactive) | 95.5% (inactive) | 79.6% (inactive) | 85.9% (inactive) | 4.97% (inactive) | 81% | 85.9% | 0% (inactive) | -0.17% (inactive) |
| Cn1cccc1Cc1nnc(SCC(=O)Nc2ccc(F)cc2F)n1-c1ccc(F)cc1 | 84 | 90.5% (inactive) | 84% (inactive) | 81.6% (inactive) | 94.8% (inactive) | 1.3% (inactive) | 93.5% | 94.8% | -1.03% (inactive) | -3.5% (inactive) |
| CC(=O)Nc1ccc(OCC(O)CN2CCN(c3cccc(Cl)c3)CC2)cc1 (stereo not given) | 76.5 | 82% (inactive) | 76.5% (inactive) | 79.5% (inactive) | 88.4% (inactive) | 6.8% (inactive) | 81.5% | 88.4% | -7.84% (inactive) | 5.74% (inactive) |
| O=C(CN(C(=O)CCC(=O)Nc1nccs1)c1ccccc1F)NCC1CCCO1 (stereo not given) | 110 | 104% (inactive) | 110% (inactive) | 105% (inactive) | 100% (inactive) | 9.81% (inactive) | 90.4% | 100% | -3.33% (inactive) | 13.1% (inactive) |
| CCOC(=O)c1[nH]c(C)c(C(=O)Nc2ccc(C)c(Cl)c2)c1C | 94 | 88% (inactive) | 94% (inactive) | 61.4% (inactive) | 28.6% (active) | -29% (inactive) | 57.6% | 28.6% | -5.53% (inactive) | -2.7% (inactive) |
| O=c1oc2ccccc2c(O)c1C=NCc1ccccn1 | 88 | 93.5% (inactive) | 88% (inactive) | 67.6% (inactive) | 76.8% (inactive) | -10.5% (inactive) | 87.3% | 76.8% | -8.11% (inactive) | -5.57% (inactive) |
| Cc1cccc(OCC(=O)N2CCC(N3CCCCCC3)CC2)c1 | 95.5 | 126% (inactive) | 95.5% (inactive) | 97.1% (inactive) | 106% (inactive) | 7.21% (inactive) | 98.8% | 106% | -1.45% (inactive) | -6.07% (inactive) |
